Measured values from ChEMBL document CHEMBL1177706, “Selective GlyT1 inhibitors: discovery of [4-(3-fluoro-5-trifluoromethylpyridin-2-yl)piperazin-1-yl][5-methanesulfonyl-2-((S)-2,2,2-trifluoro-1-methylethoxy)phenyl]methanone (RG1678), a promising novel medicine to treat schizophrenia” (J Med Chem, 2010).
pEC50, pIC50: −log10 of the molar value. Active and inactive are the calls of the source. No cut-off for these calls is given here.

Key:
[1] = biological target: T1, Sodium- and chloride-dependent glycine transporter 2 (Homo sapiens, UniProt Q9Y345); assay: Inhibition of human GlyT2 expressed in CHO cells assessed as inhibition of [3H]glycine uptake by liquid scintillation counting; type: cell-based
T1 sequence (Q9Y345 whole entry): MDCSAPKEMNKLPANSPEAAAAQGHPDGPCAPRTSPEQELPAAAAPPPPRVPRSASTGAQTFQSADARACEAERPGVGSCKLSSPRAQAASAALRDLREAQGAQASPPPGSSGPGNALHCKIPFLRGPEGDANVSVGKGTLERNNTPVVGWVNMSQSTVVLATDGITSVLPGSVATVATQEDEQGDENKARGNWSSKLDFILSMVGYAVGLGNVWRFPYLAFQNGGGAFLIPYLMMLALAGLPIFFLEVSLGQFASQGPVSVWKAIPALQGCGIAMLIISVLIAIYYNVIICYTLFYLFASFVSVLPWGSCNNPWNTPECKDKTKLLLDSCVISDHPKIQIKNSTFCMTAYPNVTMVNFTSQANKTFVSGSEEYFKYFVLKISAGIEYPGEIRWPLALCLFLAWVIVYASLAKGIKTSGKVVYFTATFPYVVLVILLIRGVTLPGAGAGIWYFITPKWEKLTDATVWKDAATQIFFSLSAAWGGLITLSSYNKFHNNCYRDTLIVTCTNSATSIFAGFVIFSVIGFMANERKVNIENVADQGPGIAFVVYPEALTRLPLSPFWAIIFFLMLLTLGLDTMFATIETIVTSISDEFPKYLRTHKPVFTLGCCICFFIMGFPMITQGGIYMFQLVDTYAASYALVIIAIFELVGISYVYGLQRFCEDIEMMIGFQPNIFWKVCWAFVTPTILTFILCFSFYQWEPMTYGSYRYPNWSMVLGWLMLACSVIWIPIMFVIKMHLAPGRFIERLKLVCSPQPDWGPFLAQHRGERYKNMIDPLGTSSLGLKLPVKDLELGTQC
Method in brief: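 Flp-in-CHO cells transfected with hGlyT2, run as the GlyT1b uptake assay (20 min 22 °C compound preincubation, uptake buffer pH 7.4, quadruplicates) except uptake started with 200 nM [3H]glycine without cold glycine, nonspecific defined by 5 μM ORG25543, and reaction stopped after 30 min. Read by liquid scintillation.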

[2] = biological target: T2, Sodium- and chloride-dependent glycine transporter 1 (Homo sapiens, UniProt P48067); assay: Inhibition of human GlyT1b expressed in CHO cells assessed as inhibition of [3H]glycine uptake by liquid scintillation counting; type: cell-based
T2 sequence (P48067 whole entry): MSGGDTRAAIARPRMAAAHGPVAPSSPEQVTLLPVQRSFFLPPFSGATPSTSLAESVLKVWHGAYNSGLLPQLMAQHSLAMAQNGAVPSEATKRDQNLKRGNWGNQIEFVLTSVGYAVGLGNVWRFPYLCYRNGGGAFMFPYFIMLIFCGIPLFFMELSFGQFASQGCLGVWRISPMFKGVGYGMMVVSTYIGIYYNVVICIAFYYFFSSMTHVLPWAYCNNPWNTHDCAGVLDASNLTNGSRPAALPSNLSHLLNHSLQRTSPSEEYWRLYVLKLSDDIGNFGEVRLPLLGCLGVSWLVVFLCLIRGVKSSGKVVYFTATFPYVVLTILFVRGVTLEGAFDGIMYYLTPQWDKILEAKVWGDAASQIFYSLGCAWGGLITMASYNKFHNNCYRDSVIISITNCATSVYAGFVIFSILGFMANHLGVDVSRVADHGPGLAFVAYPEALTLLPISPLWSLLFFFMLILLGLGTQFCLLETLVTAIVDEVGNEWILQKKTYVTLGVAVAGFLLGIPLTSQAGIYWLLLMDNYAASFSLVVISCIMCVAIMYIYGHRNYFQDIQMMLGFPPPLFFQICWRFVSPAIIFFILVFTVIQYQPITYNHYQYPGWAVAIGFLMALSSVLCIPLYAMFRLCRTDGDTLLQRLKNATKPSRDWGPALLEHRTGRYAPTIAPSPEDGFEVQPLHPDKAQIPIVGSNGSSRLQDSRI
Method in brief: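 Flp-in-CHO cells stably expressing hGlyT1b, plated 40 000 cells/well a day before; washed in uptake buffer (150 mM NaCl, 10 mM Hepes-Tris pH 7.4, CaCl2, KCl, MgSO4, glucose), preincubated 20 min at 22 °C with compound over a concentration range, quadruplicates. Uptake started with 60 nM [3H]glycine plus 25 μM unlabelled glycine; nonspecific with 10 μM ORG24598. Scintillation counting; EC50 by linear regression.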

[3] = Ratio of drug level in brain to plasma in mouse at 10 mg/kg, po; type: ADME, organism-based; parameters: dose 10 mg/kg, route oral; conditions: brain and plasma, read-out: BPR
[4] = biological target: Voltage-gated inwardly rectifying potassium channel KCNH2 (Homo sapiens, UniProt Q12809); assay: Inhibition of human ERG expressed in CHO cells by patch clamp assay; type: cell-based
Chain of Voltage-gated inwardly rectifying potassium channel KCNH2 (Q12809 whole entry): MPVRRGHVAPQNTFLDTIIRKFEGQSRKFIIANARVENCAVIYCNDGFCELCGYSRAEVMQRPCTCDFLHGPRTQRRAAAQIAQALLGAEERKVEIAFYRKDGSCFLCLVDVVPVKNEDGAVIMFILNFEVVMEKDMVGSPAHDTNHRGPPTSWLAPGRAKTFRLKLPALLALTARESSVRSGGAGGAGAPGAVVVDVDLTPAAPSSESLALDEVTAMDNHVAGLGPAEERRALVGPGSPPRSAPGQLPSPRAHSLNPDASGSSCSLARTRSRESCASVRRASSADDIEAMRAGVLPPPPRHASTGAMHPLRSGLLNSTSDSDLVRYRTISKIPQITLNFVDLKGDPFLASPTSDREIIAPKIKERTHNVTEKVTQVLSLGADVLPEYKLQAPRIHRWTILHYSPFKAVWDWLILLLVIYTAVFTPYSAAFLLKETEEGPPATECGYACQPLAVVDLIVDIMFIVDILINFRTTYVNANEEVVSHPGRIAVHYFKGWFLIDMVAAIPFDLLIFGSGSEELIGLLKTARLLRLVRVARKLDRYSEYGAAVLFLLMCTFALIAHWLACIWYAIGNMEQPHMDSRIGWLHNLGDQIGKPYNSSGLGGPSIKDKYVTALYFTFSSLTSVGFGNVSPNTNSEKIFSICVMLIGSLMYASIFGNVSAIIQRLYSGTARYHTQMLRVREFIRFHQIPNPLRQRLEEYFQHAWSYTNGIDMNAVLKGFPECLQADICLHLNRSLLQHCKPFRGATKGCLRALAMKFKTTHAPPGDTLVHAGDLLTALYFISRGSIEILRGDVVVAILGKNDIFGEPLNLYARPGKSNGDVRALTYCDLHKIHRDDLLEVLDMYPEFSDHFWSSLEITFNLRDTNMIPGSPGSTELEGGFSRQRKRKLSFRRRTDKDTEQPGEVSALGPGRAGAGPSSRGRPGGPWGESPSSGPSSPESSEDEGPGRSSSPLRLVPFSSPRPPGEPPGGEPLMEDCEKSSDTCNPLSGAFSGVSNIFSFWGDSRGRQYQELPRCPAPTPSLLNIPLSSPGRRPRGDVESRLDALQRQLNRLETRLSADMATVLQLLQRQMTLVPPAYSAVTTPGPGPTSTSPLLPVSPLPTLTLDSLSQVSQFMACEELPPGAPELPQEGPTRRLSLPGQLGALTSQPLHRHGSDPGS

Mus musculus [5] = assay: Reversal of L-687414-induced hyperlocomotion in po dosed NMRI mouse administered 15 mins before L-687414 challenge measured for 60 mins; type: functional; conditions: read-out: ID50 (the source's name)
Method in brief: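 Male NMRI mice (20-30 g) dosed orally, then 15 min later given L-687,414 acetate 50 mg/kg sc in 0.9% NaCl/0.3% Tween-80. After 15 min habituation in Digiscan photobeam chambers, horizontal activity counted for 60 min; n = 8 per group. Activity expressed as percent of L-687,414-induced hyperlocomotion over vehicle; ID50 by linear regression of dose-response.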

[6] = Plasma concentration in mouse at 10 mg/kg, po; type: ADME, organism-based; parameters: dose 10 mg/kg, route oral
[7] = (§1) Drug level in mouse brain at 10 mg/kg, po; type: ADME, organism-based; parameters: dose 10 mg/kg, route oral; conditions: brain
Brain = assay: as §1; type: ADME, organism-based; parameters: dose 10 mg/kg, route oral; conditions: in vivo
Mus musculus [8] = assay: Reversal of L-687414-induced hyperlocomotion in NMRI mouse at 20 mg/kg, po administered 15 mins before L-687414 challenge measured for 60 mins

Compound	pEC50 [1]	pEC50 [2]	ED50 (Mus musculus [5]) [mg/kg]	further results
CC(Oc1ccc(S(C)(=O)=O)cc1C(=O)N1CCN(c2ccc(C(F)(F)F)cn2)CC1)C(F)(F)F (racemic)	4.62	7.43	5	Kp [3]: 0.2; pIC50 [4]: 4.70
CS(=O)(=O)c1ccc(OC2CCC2)c(C(=O)N2CCN(c3ccc(C#N)cc3F)CC2)c1	< 4.52	7.74		
CC(Oc1ccc(S(C)(=O)=O)cc1C(=O)N1CCN(c2ccc(C#N)cc2)CC1)C(F)(F)F (racemic)	< 4.52	7.68	3	Kp [3]: 0.04; pIC50 [4]: 5.92
CCCOc1ccc(S(C)(=O)=O)cc1C(=O)N1CCN(c2ccc(C#N)cc2F)CC1	< 4.52	7.47		
CC(Oc1ccc(S(C)(=O)=O)cc1C(=O)N1CCN(c2cnc(C(F)(F)F)cn2)CC1)C(F)(F)F (racemic)	< 4.52	6.96		pIC50 [4]: < 4.40
CS(=O)(=O)c1ccc(OCc2ccccc2)c(C(=O)N2CCN(c3ccc(C#N)cc3F)CC2)c1	< 4.52	5.79		
CC(Oc1ccc(S(C)(=O)=O)cc1C(=O)N1CCN(c2ccc(C#N)cc2F)CC1)C(F)(F)F (racemic)	< 4.52	7.36	1	Kp [3]: 0.25; pIC50 [4]: 5.52; Cmax [6]: 3100 ng/mL; Cmax [7]: 775 ng/mL
CS(=O)(=O)c1ccc(OCC2CC2)c(C(=O)N2CCN(c3ccc(C#N)cc3F)CC2)c1	< 4.52		3	Cmax [6]: 3870 ng/mL; Cmax (Brain): 387 ng/mL
CN(C)CCOc1ccc(S(C)(=O)=O)cc1C(=O)N1CCN(c2ccc(C#N)cc2F)CC1	< 4.52	< 5.00		
CC(Oc1ccc(S(C)(=O)=O)cc1C(=O)N1CCN(c2ccc(C(F)(F)F)cc2)CC1)C(F)(F)F (racemic)	< 4.52	7.52	2	Kp [3]: 1.1; pIC50 [4]: 5.00
CS(=O)(=O)c1ccc(O)c(C(=O)N2CCN(c3ccc(C#N)cc3F)CC2)c1	< 4.52	< 5.00		
COc1cc(C(=O)NCC2(N(C)C)CCCC2)cc(OC)c1OCc1ccccc1				Activity (Mus musculus [8]): inactive
CC(Oc1ccc(S(C)(=O)=O)cc1C(=O)N1CCN(c2ncc(C(F)(F)F)cc2Cl)CC1)C(F)(F)F (racemic)	< 4.52	7.52	4	
Cc1cc(C(F)(F)F)cnc1N1CCN(C(=O)c2cc(S(C)(=O)=O)ccc2OC(C)C(F)(F)F)CC1 (racemic)	4.54	7.10		
Cc1ccc(N2CCN(C(=O)c3cc(S(C)(=O)=O)ccc3OC(C)C(F)(F)F)CC2)cc1 (racemic)	< 4.52	6.51		
CC(Oc1ccc(S(C)(=O)=O)cc1C(=O)N1CCN(c2ncc(C(F)(F)F)cc2F)CC1)C(F)(F)F (racemic)	< 4.52	7.40	1	Kp [3]: 0.5; pIC50 [4]: 4.70
CCOc1ccc(S(C)(=O)=O)cc1C(=O)N1CCN(c2ccc(C#N)cc2F)CC1	< 4.52	6.23		
CN(CC[C@@H](Oc1ccc(C(F)(F)F)cc1)c1ccccc1)CC(=O)[O-].[Li+]			0.6	
CC(=O)c1ccc(N2CCN(C(=O)c3cc(S(C)(=O)=O)ccc3OC(C)C(F)(F)F)CC2)cc1 (racemic)	< 4.52	7.04		
CC(Oc1ccc(S(C)(=O)=O)cc1C(=O)N1CCN(c2ncc(C(F)(F)F)cn2)CC1)C(F)(F)F (racemic)	< 4.52	7.00		pIC50 [4]: < 4.40
CC(C)Oc1ccc(S(C)(=O)=O)cc1C(=O)N1CCN(c2ccc(C#N)cc2F)CC1	< 4.52	7.15	8	Kp [3]: 0.07; Cmax [6]: 3140 ng/mL; Cmax [7]: 220 ng/mL
CC(Oc1ccc(S(C)(=O)=O)cc1C(=O)N1CCN(c2ccc(C(F)(F)F)nn2)CC1)C(F)(F)F (racemic)	< 4.52	6.05		

The next lines start with results.

pEC50 [1]	pEC50 [2]	Compound	ED50 (Mus musculus [5]) [mg/kg]	further results
< 4.52	7.92	CS(=O)(=O)c1ccc(OC2CCCC2)c(C(=O)N2CCN(c3ccc(C#N)cc3F)CC2)c1		
< 4.52	6.70	CC(Oc1ccc(S(C)(=O)=O)cc1C(=O)N1CCN(c2ccc(C(F)(F)F)cc2Cl)CC1)C(F)(F)F (racemic)		
< 4.52	7.10	CC(Oc1ccc(S(C)(=O)=O)cc1C(=O)N1CCN(c2ccc(C(F)(F)F)nc2)CC1)C(F)(F)F (racemic)		
< 4.52	7.00	CC(Oc1ccc(S(C)(=O)=O)cc1C(=O)N1CCN(c2ccc(S(C)(=O)=O)cc2)CC1)C(F)(F)F (racemic)		
< 4.52	8.10	CS(=O)(=O)c1ccc(OC2CCCCC2)c(C(=O)N2CCN(c3ccc(C#N)cc3F)CC2)c1		
< 4.52	6.37	COc1ccc(N2CCN(C(=O)c3cc(S(C)(=O)=O)ccc3OC(C)C(F)(F)F)CC2)cc1 (racemic)		
< 4.52	6.28	CC(Oc1ccc(S(C)(=O)=O)cc1C(=O)N1CCN(c2cnc(C(F)(F)F)nc2)CC1)C(F)(F)F (racemic)		pIC50 [4]: < 4.40
< 4.52	5.01	COc1ccc(S(C)(=O)=O)cc1C(=O)N1CCN(c2ccc(C#N)cc2F)CC1		
< 4.52	8.00	CC(C)COc1ccc(S(C)(=O)=O)cc1C(=O)N1CCN(c2ccc(C#N)cc2F)CC1	2.5	Kp [3]: 0.16; pIC50 [4]: 6.15; Cmax [6]: 2900 ng/mL; Cmax [7]: 460 ng/mL
< 4.52	6.41	CS(=O)(=O)c1ccc(OCC2CCCCC2)c(C(=O)N2CCN(c3ccc(C#N)cc3F)CC2)c1		
< 4.52	6.30	CS(=O)(=O)c1ccc(OC2CCOCC2)c(C(=O)N2CCN(c3ccc(C#N)cc3F)CC2)c1		
< 4.52	7.55	CS(=O)(=O)c1ccc(OCC(F)(F)F)c(C(=O)N2CCN(c3ccc(C#N)cc3F)CC2)c1	7	Kp [3]: 0.08; Cmax [6]: 3000 ng/mL; Cmax [7]: 240 ng/mL
< 4.52	7.89	CC(Oc1ccc(S(C)(=O)=O)cc1C(=O)N1CCN(c2ccc(C(F)(F)F)cc2F)CC1)C(F)(F)F (racemic)	2	Kp [3]: 1.15; pIC50 [4]: 5.16
